SR-BI HDL uptake: blocks mouse SR-BI lipid uptake from DiI-HDL | Q61009 | ldlA[mSR-BI] CHO cells, DiI-HDL uptake fluorescence, 3 h | inhibition, % at 12.5 µM | 0.96% of 320,000 active | AID 488896;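 active = mean replicate inhibition of at least 70% and a set share of replicates each scoring 70 or more; inconclusive = meets just one of the two criteria; inactive = fails both criteria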;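 note: 0% = median of neutral control wells and 100% = median of positive control wells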
Neddylation inh: blocks human cullin neddylation; P61081+Q13564; TR-FRET cullin neddylation, biochemical; AID 651699; 0.58% of 360,000 active; inhibition, % at 25 µM; in the data active = inhibition above about 36%
UBC13 polyUb: inhibitors of human UBC13 polyubiquitin chain formation. P61088. TR-FRET. inhibition, % at 20 µM. 0.47% of 330,000 active. AID 485273; in the data active = inhibition above about 45%, passing the limit was not always enough; inconclusive = no clear call, values can overlap the other calls
Target sequence (P61088 whole entry, looked up): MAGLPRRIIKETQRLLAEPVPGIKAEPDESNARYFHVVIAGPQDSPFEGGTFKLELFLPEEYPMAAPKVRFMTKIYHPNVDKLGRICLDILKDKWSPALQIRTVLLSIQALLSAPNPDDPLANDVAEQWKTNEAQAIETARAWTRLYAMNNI
SR-BI DiI-HDL act: activators of SR-BI mediated HDL lipid uptake. CHO ldlA[mSR-BI] cells, DiI-HDL uptake fluorescence, 3 h; 100 = double the neutral-control signal. activation, % at 12.5 µM. 0.096% of 320,000 active;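 active = mean replicate activation of at least 60% and every replicate at or above 60%; inconclusive = mean or all-replicate condition met, but not both; inactive = mean below 60% and not all replicates reaching 60%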;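 note: 0% = median plate neutral-control signal and 100% = twice that signal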
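Test system: SR-BI-overexpressing, LDLR-lacking CHO cells; Also added: labelled HDL, 10 µg/mL; Measured by: bottom-read cell fluorescence after medium removal, ex 550/em 595 nm; Timing: 3 h uptake period with compound, 37 °C; Buffer or medium: F12, 0.5% BSA, 25 mM HEPES; Doses: single compound concentration, delivered by pin transfer.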
Casp3 UBC13 ctr: inhibits human caspase-3 in UBC13 counter-screen; shares compounds with UBC13 polyUb; 4% of 1,400 active; Recombinant caspase-3, Caspase-Glo 3/7 luminescence, 60 min; inhibition, % at 20 µM; AID 488856;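 active = mean inhibition across replicates above about 26%, limit read from the data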;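 note: plate controls were DMSO with caspase-3 for no effect and DMSO wells lacking enzyme for full effect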
Target sequence (P42574 whole entry, looked up): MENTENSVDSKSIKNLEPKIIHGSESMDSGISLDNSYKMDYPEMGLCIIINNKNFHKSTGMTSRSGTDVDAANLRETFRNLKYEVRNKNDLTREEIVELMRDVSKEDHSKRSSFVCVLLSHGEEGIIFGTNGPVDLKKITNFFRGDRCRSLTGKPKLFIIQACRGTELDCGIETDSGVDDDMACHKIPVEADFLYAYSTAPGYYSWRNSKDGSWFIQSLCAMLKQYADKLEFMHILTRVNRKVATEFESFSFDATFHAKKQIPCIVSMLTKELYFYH
UBC13 conf: human UBC13 polyubiquitin inhibition, confirmed | UBC13 polyubiquitination, TR-FRET, biochemical | shares compounds with UBC13 polyUb | AID 488859 | inhibition, % at 10 µM | 68% of 1,400 active; in the data active = inhibition above about 45%; inconclusive = no clear call, values can overlap the other calls
* hit, by the source's call; ! = not active in a repeat. This is a sample that favours compounds with a hit; in the whole collection about 1.9% have one here.

Screening N#Cc1sc2nc(-c3cccs3)cc(-c3ccc(F)cc3)c2c1N returned SR-BI HDL uptake 81.8*, UBC13 polyUb 58.6*, SR-BI DiI-HDL act -81.8, Casp3 UBC13 ctr -2.0 and UBC13 conf 34.4.
For O=C(CCc1ccccc1)NNC(=O)c1ccccn1 the results were SR-BI HDL uptake -4.6, Neddylation inh 5.1, UBC13 polyUb 49.8*, SR-BI DiI-HDL act 4.6, Casp3 UBC13 ctr 1.9 and UBC13 conf 64.0*.
Screening CCCCN1CC(N2CCCCC2)CS1(=O)=O (stereo not given) returned Neddylation inh 13.1.
For NS(=O)(=O)c1cccc(NS(=O)(=O)c2ccc(/C=C/C(=O)OCC(=O)c3ccccc3)cc2)c1 the results were SR-BI HDL uptake 16.9, Neddylation inh -30.8, UBC13 polyUb -12.5 and SR-BI DiI-HDL act -16.9.
For CCCCNC(=S)N=Nc1c(O)[nH]c2ccccc12 the results were SR-BI HDL uptake -6.1, Neddylation inh -24.6, UBC13 polyUb 84.8*, SR-BI DiI-HDL act 6.1, Casp3 UBC13 ctr 2.3 and UBC13 conf 101.8*.
Screening C#CCOCCOCCOCCNc1nc(N2CCN(C(=O)[C@H](CCCCN)n3cc([C@@H](N)C(C)CC)nn3)CC2)nc(N2CCN(C(=O)[C@H](Cc3cc4ccccc4[nH]3)n3cc([C@@H](N)CC(C)C)nn3)CC2)n1 (stereo not given in full) returned SR-BI HDL uptake 10.4, Neddylation inh -21.5, UBC13 polyUb 99.9*, SR-BI DiI-HDL act -10.4, Casp3 UBC13 ctr -2.5 and UBC13 conf 116.5*.
Screening CCN1CCN(C(=O)c2cc(-c3ccco3)nc3ccccc23)CC1 returned SR-BI HDL uptake -0.8, UBC13 polyUb 51.5*, SR-BI DiI-HDL act 0.8, Casp3 UBC13 ctr 3.6 and UBC13 conf 31.6.
`CC(C)Cc1csc(NC(=O)c2ccccc2Cl)c1C(=O)O` gave SR-BI HDL uptake -47.4, Neddylation inh 6.9, UBC13 polyUb -8.0 and SR-BI DiI-HDL act 47.4.
Screening CCS(=O)(=O)c1ncc(Cl)c(C(=O)Nc2ccc(C)cc2)n1 returned SR-BI HDL uptake -34.0, Neddylation inh 2.7, UBC13 polyUb 43.5 and SR-BI DiI-HDL act 34.0.
For NC(=S)N/N=C/c1ccc(Br)o1 the results were SR-BI HDL uptake 38.1, Neddylation inh -5.2, UBC13 polyUb -6.2 and SR-BI DiI-HDL act -38.1.
Screening CCCCCCCCCCOC(=O)Cn1c(COc2cccc(C)c2)[n+](C)c2ccccc21 returned SR-BI HDL uptake -23.6, Neddylation inh 6.1, UBC13 polyUb 51.5*, SR-BI DiI-HDL act 23.6, Casp3 UBC13 ctr 3.9 and UBC13 conf 67.8*.
`CCCc1c(C(=O)N/N=C/c2ccc(OCc3ccccc3)cc2)nnn1-c1nonc1N` gave Neddylation inh 9.2.
Screening COc1ccc(-c2cc(C#N)nc(N3CCNCC3)n2)cc1 returned SR-BI HDL uptake 4.9, Neddylation inh 22.1, UBC13 polyUb 98.2*, SR-BI DiI-HDL act -4.9, Casp3 UBC13 ctr -3.3 and UBC13 conf 73.7*.
`COC(=O)C1=C(C)N(Cc2ccccc2)C(=NCCc2cccnc2)N[C@H]1c1ccc(Br)cc1` gave SR-BI HDL uptake -18.8, Neddylation inh 1.2, UBC13 polyUb 48.2*, SR-BI DiI-HDL act 18.8, Casp3 UBC13 ctr -1.6 and UBC13 conf 30.6.
`CCOc1ccc(/C(O)=C2/C(=O)C(=O)N(CCCN3CCOCC3)C2c2ccc(C)cc2)cc1C` (stereo not given) gave SR-BI HDL uptake -23.7, Neddylation inh -40.7, UBC13 polyUb -6.9 and SR-BI DiI-HDL act 23.7.
Screening COc1ccc(NC(=O)Cn2ccc(C(F)(F)F)n2)cc1S(=O)(=O)N1CCOCC1 returned SR-BI HDL uptake 3.9, Neddylation inh 6.1, UBC13 polyUb -11.4 and SR-BI DiI-HDL act -3.9.
`C#CCNC(=O)C1=C[C@H](c2cn(C(C)=O)c3ccccc23)C[C@H](OCc2ccc(CO)cc2)O1` gave SR-BI HDL uptake 9.4, Neddylation inh -8.8, UBC13 polyUb 62.6*, SR-BI DiI-HDL act -9.4, Casp3 UBC13 ctr -1.6 and UBC13 conf 46.3*.
Screening CCSc1nc(N2CCCCC2)c2c(c1C#N)CCCC2 returned SR-BI HDL uptake 76.4*, Neddylation inh -26.2, UBC13 polyUb 47.1*, SR-BI DiI-HDL act -76.4, Casp3 UBC13 ctr 1.7 and UBC13 conf 45.6*.
Screening CN(Cc1ccccc1NCC(=O)Nc1ccccc1C#N)C1CCCCC1 returned SR-BI HDL uptake -2.0, Neddylation inh -8.9, UBC13 polyUb 9.3 and SR-BI DiI-HDL act 2.0.
For CN(CCOc1ccccc1)C(=O)c1cc(S(=O)(=O)N2CCOCC2)c(Cl)cc1Cl the results were Neddylation inh 3.1.
C#CCOCCOCCOCCNc1nc(N2CCN(C(=O)[C@H]([C@@H](C)CC)n3cc([C@@H](N)CC(C)C)nn3)CC2)nc(N2CCN(C(=O)[C@H](Cc3ccc(O)cc3)n3cc([C@@H](N)C(C)CC)nn3)CC2)n1 (stereo not given in full) was read as SR-BI HDL uptake -20.9, Neddylation inh -10.8, UBC13 polyUb 56.6*, SR-BI DiI-HDL act 20.9, Casp3 UBC13 ctr 0.1 and UBC13 conf 51.2*.
Cc1cccc(N2CCN(c3ccc4cc(S(=O)(=O)N5CCCCC5)ccc4n3)CC2)c1C was read as SR-BI HDL uptake -12.5, Neddylation inh -253.7, UBC13 polyUb 52.3*, SR-BI DiI-HDL act 12.5, Casp3 UBC13 ctr -1.3 and UBC13 conf inconclusive.
Screening NC(=NCCCCCCN=C(N)/N=C(\N)Nc1ccc(Cl)cc1)/N=C(\N)Nc1ccc(Cl)cc1 returned SR-BI HDL uptake -92.1, Neddylation inh -10.3, UBC13 polyUb 110.8*, SR-BI DiI-HDL act 92.1*!, Casp3 UBC13 ctr -1.6 and UBC13 conf 118.3*.
CCC(=O)NC(c1cccs1)c1cc(Cl)c2ccccc2c1O (stereo not given) was read as SR-BI HDL uptake -1.7, UBC13 polyUb 49.2*, SR-BI DiI-HDL act 1.7, Casp3 UBC13 ctr -2.1 and UBC13 conf 33.7.
O=C(Nc1ccc2c(c1)OCCO2)C1C(c2ccccc2)=Nc2ccccc2N1C(=O)c1cccnc1 (stereo not given) was read as Neddylation inh 8.9.
`COC(=O)c1c(NC(=S)NN2CCN(C)CC2)sc2c1CCC(C)C2` (stereo not given) gave SR-BI HDL uptake -5.3, Neddylation inh -88.5, UBC13 polyUb 61.6*, SR-BI DiI-HDL act 5.3, Casp3 UBC13 ctr 3.7 and UBC13 conf 91.2*.
For NC1=NC[C@H](Cc2ccccc2)N1CCc1cc(C(F)(F)F)cc(C(F)(F)F)c1 the results were SR-BI HDL uptake -2.3, Neddylation inh -4.9, UBC13 polyUb 80.1*, SR-BI DiI-HDL act 2.3, Casp3 UBC13 ctr -9.9 and UBC13 conf 45.0*.
COc1ccc(NC(=O)Nc2cccc3c2O[C@H](CN(C)S(=O)(=O)c2cn(C)cn2)[C@@H](C)CN([C@H](C)CO)C3=O)cc1 was read as SR-BI HDL uptake 10.7, Neddylation inh -10.0, UBC13 polyUb 6.8 and SR-BI DiI-HDL act -10.7.
Screening CC1=C(C(=O)N(C(C)C)C(C)C)CC(CC(=O)NCCN2CCOCC2)C(=O)N1Cc1ccccc1 (stereo not given) returned Neddylation inh -0.7.
For Cc1cccc(OCCCC(=O)NNC(=O)c2ccccn2)c1 the results were SR-BI HDL uptake 26.9, Neddylation inh -13.6, UBC13 polyUb 75.3*, SR-BI DiI-HDL act -26.9, Casp3 UBC13 ctr -3.2 and UBC13 conf 16.5.
For Cc1ccc(C(=O)NCCCNCCCN(C)C)cn1 the results were SR-BI HDL uptake -20.7, Neddylation inh -3.0, UBC13 polyUb 51.6*, SR-BI DiI-HDL act 20.7, Casp3 UBC13 ctr -3.5 and UBC13 conf 35.2.
`O=C1c2cccc(OCc3ccc(F)cc3)c2CCN1Cc1ccccc1` gave SR-BI HDL uptake 25.4, Neddylation inh -5.3, UBC13 polyUb 13.0 and SR-BI DiI-HDL act -25.4.
`Cc1ccc(C(=O)N/C(=C\c2ccc(-c3ccc(Cl)cc3)o2)C(=O)NCCCN(C)C)cc1` gave SR-BI HDL uptake -18.0, Neddylation inh 28.7, UBC13 polyUb 47.4*, SR-BI DiI-HDL act 18.0, Casp3 UBC13 ctr -3.3 and UBC13 conf 70.1*.

From PubChem BioAssay
